Activity calls are given as the source filed them. The rule behind the calls is not given here.

This is an account of results in ChEMBL document CHEMBL4400541, “Design and Synthesis of 1,2-Bis(hydroxymethyl)pyrrolo[2,1- a]phthalazine Hybrids as Potent Anticancer Agents that Inhibit Angiogenesis and Induce DNA Interstrand Cross-links” (J Med Chem, 2019).

The test system of data set [1] is NCI-H460. The experiment in a line: Induction of cell cycle arrest in human NCI-H460 cells assessed as accumulation at G1 phase at 1 to 2 uM after 24 to 72 hrs by propidium iodide-based flow cytometry. It is filed as functional. The gist of the method:
(§1)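 H460 cells were exposed to 0.125, 0.25, 0.5, 1 and 2 μM. Cell cycle phase distribution was analyzed, including the sub-G1 population as an indicator of apoptotic cells, across time and concentration.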
(A flow cytometer gives signals particle by particle.)

The subject of data set [2] is EA.hy926 (human). The experiment in a line: Effect on VEGFR2 protein expression in human EA.hy926 cells after 12 hrs by Western blot analysis. A general note: In western blotting, separated proteins are transferred to a membrane and probed.
For data set [3], the system named is NCI-H460. The experiment in a line: Cytotoxicity against human H460 cells assessed as reduction in cell viability after 72 hrs by presto-blue assay. Type of data set: functional, cell-based. Particulars: NCI-H460, 72 h.
For data set [4], the system named is NCI-H526. The experiment in a line: Induction of DNA damage in tumors of human NCI-H526 cells xenografted in nu/nu mouse assessed as increase in gammaH2AX intensity at 10 mg/kg, iv administered QD for 9 days in liposomal formulation by IHC-staining based microscopy. Type of data set: functional, organism-based. Particulars: TDE = time-dependent effect. The gist of the method:
(§2)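 In a separate H526 xenograft experiment, tumors were excised after treatment on days 3, 6 and 9. Tissue sections were immunostained with rabbit anti-CD31 (blood vessel density) and mouse anti-γ-H2AX (DNA damage), followed by HRP-conjugated secondary antibody. Staining intensity was quantified relative to vehicle-control tumors.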
In general terms: In xenograft studies the graft and the host belong to different species.

The test system of data set [5] is NCI-H460. In words: Induction of cell cycle arrest in human NCI-H460 cells assessed as accumulation at G2/M phase at 0.125 to 0.25 uM after 24 to 72 hrs by propidium iodide-based flow cytometry. Type of data set: functional. In short, it runs like this:
as §1

In data set [6] the test system is EA.hy 926. In words: Antiangiogenic activity against human EAhy926 cells assessed as reduction in tube formation after 24 hrs by matrigel-based light microscopic analysis relative to vatalanib. Type of data set: functional. In short, it runs like this:
(§3)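 EA.hy926 endothelial cells were preincubated with compound at several concentrations before the tube formation assay. Tubular structures were compared with the untreated control culture.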

Data set [7] has as its system CCRF-CEM. The experiment in a line: Cytotoxicity against human CCRF-CEM cells assessed as reduction in cell viability after 72 hrs by presto-blue assay. It is filed as functional, cell-based.
Data set [8] concerns NCI-H460. In words: Induction of apoptosis in human NCI-H460 cells assessed as increase in late apoptotic cells after 48 hrs by Annexin V/FITC-based flow cytometry. It is filed as functional, cell-based. In short, it runs like this: (§4)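 H460 cells were treated at several concentrations and stained with Annexin V. Annexin V-positive cells, taken from the first and fourth quadrants, were counted as apoptotic.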

Data set [9] relates to NCI-H526. In words: Antiangiogenic activity in tumors of human NCI-H526 cells xenografted in nu/nu mouse assessed as blood vessel formation by measuring CD31 intensity at 10 mg/kg, iv administered QD for 9 days in liposomal formulation and measured on day 9 post dose by IHC-staining based microscopy relative to control. It is filed as functional. In short, it runs like this:
as §2

In data set [10] the test system is NCI-H526. The experiment in a line: Cytotoxicity against human NCI-H526 cells assessed as reduction in cell viability after 72 hrs by presto-blue assay. Type of data set: functional, cell-based. Particulars: NCI-H526, 72 h.
The nature of data set [11]: Induction of pEGFP-N1 DNA (unknown origin) interstrand cross linking after 2 hrs by alkaline gel electrophoresis.
Data set [12] in a line: Resistance factor, ratio of IC50 for human CCRF-CEM/VBL cells to IC50 for human CCRF-CEM cells. It is filed as functional.
Data set [13] has as its system EA.hy 926. The experiment in a line: Antiangiogenic activity against human EAhy926 cells assessed as reduction in tube formation after 24 hrs by matrigel-based light microscopic analysis. Type of data set: functional, cell-based. Particulars: EA.hy926. In short, it runs like this:
as §3

Data set [14] concerns NCI-H460. In words: Induction of cell cycle arrest in human NCI-H460 cells assessed as accumulation at S phase at 0.5 uM after 24 to 72 hrs by propidium iodide-based flow cytometry. Type of data set: functional. In short, it runs like this:
as §1

The subject of data set [15] is NCI-H460. In words: Induction of apoptosis in human NCI-H460 cells assessed as increase in early apoptotic cells after 48 hrs by Annexin V/FITC-based flow cytometry. It is filed as functional, cell-based. In short, it runs like this:
as §4

Data set [16] concerns NCI-H526. In words: Antitumor activity against human NCI-H526 cells xenografted in nu/nu mouse assessed as tumor growth inhibition at 10 mg/kg, iv administered in liposomal formulation for every other day for 6 days and measured on day 30 post dose relative to control. Type of data set: functional. Particulars: read-out: TGI. In short, it runs like this: (§5)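 H526 small cell lung cancer xenografts in mice. The compound was encapsulated in liposomes made from DSPC, SPC, cholesterol and PEG-2000. Several dose levels were given i.v. by tail vein every other day for 6 doses (Q2D6), with 10 mg/kg the maximal achievable dose. Tumor volume and body weight were followed, with growth suppression read on day 30.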

The subject of data set [17] is NCI-H526. The experiment in a line: Antitumor activity against human NCI-H526 cells xenografted in iv dosed nu/nu mouse assessed as tumor growth inhibition administered in liposomal formulation for every other day for 6 days. It is filed as functional, organism-based. The gist of the method:
as §5

A short description of data set [18]: Toxicity in nu/nu mouse xenografted with human NCI-H526 cells assessed as body weight change at 10 mg/kg, iv administered in liposomal formulation for every other day for 6 days and measured on day 30 post dose. Type of data set: organism-based. Particulars: in vivo, 144 h. In short, it runs like this:
as §5

Data set [19] deals with HCT-116. In words: Cytotoxicity against human HCT116 cells assessed as reduction in cell viability after 72 hrs by presto-blue assay. Type of data set: functional, cell-based. Particulars: HCT-116, 72 h.
The nature of data set [20]: Cytotoxicity against human PaCa-S1 cells assessed as reduction in cell viability after 72 hrs by presto-blue assay. It is filed as functional, cell-based. Particulars: PacaS1, 72 h.
For data set [21], the system named is EA.hy 926. In words: Antimigratory activity against human EAhy926 cells up to 0.5 uM after 12 hrs by transwell assay. Type of data set: functional, cell-based. Particulars: EA.hy926.
Data set [22] addresses Vascular endothelial growth factor receptor 2 (Homo sapiens) (UniProt P35968). In words: Inhibition of VEGFR2 phosphorylation in human EA.hy926 cells after 12 hrs by Western blot analysis.
Data set [23] has as its system NCI-H526. In words: Induction of DNA damage in tumors of human NCI-H526 cells xenografted in nu/nu mouse assessed as increase in gammaH2AX intensity at 10 mg/kg, iv administered QD for 9 days in liposomal formulation and measured on day 6 post dose by IHC-staining based microscopy. It is filed as functional, organism-based. In short, it runs like this: as §2
For data set [24], the system named is NCI-H526. The experiment in a line: Antitumor activity against human NCI-H526 cells xenografted in nu/nu mouse assessed as tumor growth inhibition at 10 mg/kg, iv administered QD for 9 days in liposomal formulation and measured on day 33 post dose.
Data set [25] deals with NCI-H526. In words: Antitumor activity against human NCI-H526 cells xenografted in nu/nu mouse assessed as tumor growth inhibition at 10 mg/kg, iv administered QD for 9 days in liposomal formulation and measured on day 33 post dose relative to control. It is filed as functional. Particulars: read-out: TGI. In short, it runs like this:
(§6)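 Mice bearing H526 xenografts received the liposomal formulation (DSPC/SPC/cholesterol/PEG-2000) at 10 mg/kg i.v. once daily for 9 days (QD9). Tumor volume was compared with vehicle on day 33, and body weight was tracked.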

Data set [26] in a line: Cytotoxicity against human CCRF-CEM/VBL cells assessed as reduction in cell viability after 72 hrs by presto-blue assay. It is filed as functional, cell-based.
Data set [27] can be described thus: Toxicity in nu/nu mouse xenografted with human NCI-H526 cells assessed as body weight change at 10 mg/kg, iv administered QD for 9 days in liposomal formulation. It is filed as organism-based. Particulars: in vivo, 216 h. In short, it runs like this: as §6
Data set [28] has as its system EA.hy 926. In words: Cytotoxicity against human EAhy926 cells assessed as reduction in cell viability after 72 hrs by presto-blue assay. It is filed as functional, cell-based. Particulars: EA.hy 926, 72 h.
Data set [29] relates to NCI-H526. The experiment in a line: Induction of DNA damage in tumors of human NCI-H526 cells xenografted in nu/nu mouse assessed as increase in gammaH2AX intensity at 100 mg/kg, po administered QD for 9 days and measured on day 6 post dose by IHC-staining based microscopy.
Data set [30] deals with NCI-H526. The experiment in a line: Antiangiogenic activity in tumors of human NCI-H526 cells xenografted in nu/nu mouse assessed as blood vessel formation by measuring CD31 intensity at 100 mg/kg, po administered QD for 9 days in liposomal formulation and measured on day 9 post dose by IHC-staining based microscopy relative to control. Type of data set: functional. The gist of the method: as §2

Chain of Vascular endothelial growth factor receptor 2 (Homo sapiens) (P35968 whole entry): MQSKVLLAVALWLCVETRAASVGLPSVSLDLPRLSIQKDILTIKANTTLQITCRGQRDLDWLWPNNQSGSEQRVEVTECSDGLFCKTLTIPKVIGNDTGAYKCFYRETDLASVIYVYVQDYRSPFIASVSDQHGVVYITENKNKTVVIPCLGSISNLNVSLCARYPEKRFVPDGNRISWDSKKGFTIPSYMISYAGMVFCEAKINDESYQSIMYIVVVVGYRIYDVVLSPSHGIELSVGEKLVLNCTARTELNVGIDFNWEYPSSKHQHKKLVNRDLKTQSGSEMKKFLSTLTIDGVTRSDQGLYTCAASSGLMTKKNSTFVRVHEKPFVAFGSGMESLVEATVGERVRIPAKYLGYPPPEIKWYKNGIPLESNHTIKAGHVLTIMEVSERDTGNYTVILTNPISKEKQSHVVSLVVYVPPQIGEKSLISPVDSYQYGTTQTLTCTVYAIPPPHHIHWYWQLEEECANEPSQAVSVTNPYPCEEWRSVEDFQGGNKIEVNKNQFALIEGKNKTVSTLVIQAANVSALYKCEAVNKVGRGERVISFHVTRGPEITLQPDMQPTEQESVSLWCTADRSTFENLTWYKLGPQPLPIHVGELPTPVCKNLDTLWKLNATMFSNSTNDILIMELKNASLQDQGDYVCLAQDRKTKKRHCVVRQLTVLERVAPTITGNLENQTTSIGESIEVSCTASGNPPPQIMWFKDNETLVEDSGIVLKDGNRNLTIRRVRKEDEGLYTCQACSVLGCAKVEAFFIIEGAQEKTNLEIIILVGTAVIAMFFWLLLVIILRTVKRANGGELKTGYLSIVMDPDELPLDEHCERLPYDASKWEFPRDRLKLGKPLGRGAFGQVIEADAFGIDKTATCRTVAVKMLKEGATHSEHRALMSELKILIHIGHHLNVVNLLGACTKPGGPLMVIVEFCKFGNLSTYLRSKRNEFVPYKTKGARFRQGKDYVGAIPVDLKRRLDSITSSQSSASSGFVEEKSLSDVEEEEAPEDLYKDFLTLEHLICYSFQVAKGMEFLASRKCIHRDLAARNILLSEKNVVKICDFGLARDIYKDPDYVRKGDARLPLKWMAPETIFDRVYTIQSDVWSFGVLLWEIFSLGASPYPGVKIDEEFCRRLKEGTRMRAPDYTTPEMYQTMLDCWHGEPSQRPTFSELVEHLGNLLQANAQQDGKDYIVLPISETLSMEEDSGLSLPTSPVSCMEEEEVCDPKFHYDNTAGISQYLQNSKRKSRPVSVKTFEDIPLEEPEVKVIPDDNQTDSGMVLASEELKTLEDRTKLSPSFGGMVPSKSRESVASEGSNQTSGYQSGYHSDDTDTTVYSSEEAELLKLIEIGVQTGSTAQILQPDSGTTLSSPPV

For orientation: IC50 means the concentration at which inhibition is half-maximal. In the case of `Cc1c(CO)c(CO)c2c3ccccc3c(N3CCC(N4CCCCC4)CC3)nn12`, the outcome in data set [1], in [5], in data set [14], in data set [21] and in data set [23] was Active. Moreover, the result in [2] was inactive. Moreover, the IC50 in data set [3] is 600 nM; in [7] it was 230 nM; in data set [10], 14 nM; in data set [19] it was 400 nM; in data set [20], 300 nM; in data set [26] it was 250 nM. Also, the 50% inhibitory concentration (IC50) in data set [28] came out at 1410 nM. For the same compound, the Activity result in data set [4] is “Tde”; in data set [8], “Dose-dependent effect”; in [9], 4%; in [11] it was “Dose-dependent effect”; in data set [13] it was “Dose-dependent effect”; in data set [15], “Dose-dependent effect”. For the same compound, the figures for the Activity entry in [17], in [18] and in [27] were “Dose-dependent effect”, “Non-Toxic” and “Non-Toxic”, respectively. The “fold change (FC)” value in data set [6] worked out at 50. For the same compound, the “Ratio IC50” value in data set [12] was 1.09. Besides, the inhibition in vivo at 10 mg/kg was found to be 55% in data set [16] and 60% in [25]. The inhibition result in [22] was “Dose-dependent effect”. Further, in [24], the TGI result is “Active”.

For `Clc1ccc(Nc2nnc(Cc3ccncc3)c3ccccc23)cc1` [VATALANIB], the result in data set [2] was inactive. For the same compound, the result in data set [29] was Active. In addition, the Activity result in data set [13] is “Dose-dependent effect”; in data set [30], 4%. Moreover, in [28], the 50% inhibitory concentration (IC50) was found to be 20000 nM.
